≈ marks a conversion by molar mass, not a printed value.
Experiments:
Vero = assay: Cytotoxicity against african green monkey Vero cells after 72 hrs by SRB assay; assay type: cell-based; settings: Chlorocebus sabaeus
Method in brief: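 Vero (ATCC CCL-81) at 10⁵ cells/mL in Eagle's MEM with heat-inactivated FBS and 1 mM sodium pyruvate. Samples at maximum final concentration […]; 0.05% DMSO negative control. 72 h at 37 °C, 5% CO₂. Viability by sulphorhodamine B assay; cytotoxic defined as IC50 below the 180 cutoff.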

Entamoeba histolytica = assay: Antiamoebic activity against Entamoeba histolytica HM-1:IMSS trophozoites after 72 hrs by microdilution technique; assay type: functional, organism-based
Method in brief: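 HM1:IMSS trophozoites in TYIS-33 medium, detached by chilling on ice; 1.7 × 10⁴ organisms/well. Samples in DMSO (final ≤0.1%), diluted in medium. Plates gassed with nitrogen 10 min, incubated 37 °C for 72 h. Washed in warm 0.9% NaCl, methanol-fixed, eosin-stained, dye released with 0.1 N NaOH, OD 490 nm. IC50 from linear regression of % inhibition vs log dose; triplicate.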

Giardia intestinalis = assay: Antigiardial activity against Giardia intestinalis Thai trophozoites after 24 hrs by inverted microscopic analysis; assay type: functional; settings: Giardia duodenalis
[1] = Safety index, ratio of IC50 for african green monkey Vero cells to IC50 for Entamoeba histolytica HM-1:IMSS; assay type: toxicity, cell-based; settings: read-out: Ratio IC50

Compound | IC50 (Entamoeba histolytica) | MIC (Giardia intestinalis) | IC50 (Vero) | selectivity ratio [1]
Cc1ccc(C2=NOC(C)(c3ccc(Cl)cc3)O2)cc1 (stereo not given) | 7.3 µM | > 1500 µM | – | –
Cc1ccc(C2=NOC(C)(c3ccccc3)O2)cc1 (stereo not given) | 1.8 µM | > 1500 µM | > 180 µM | > 100
Cc1ccc(C2=NOC(c3ccccc3)O2)cc1 (stereo not given) | 7.82 µM | > 1500 µM | – | –
Cc1ccc(C2=NOC(c3ccccc3O)O2)cc1 (stereo not given) | 8.61 µM | > 1500 µM | – | –

Continued, in another order:

IC50 (Entamoeba histolytica) | MIC (Giardia intestinalis) | Compound | IC50 (Vero) | selectivity ratio [1]
9.97 µM | 5.65 µM (≈ 1.56 µg/mL) | O=[N+]([O-])c1ccc(C2=NOC(c3ccccc3)O2)s1 (stereo not given) | < 180 µM | –
1.8 µM | > 1500 µM | COc1ccc(C2ON=C(c3ccc(C)cc3)O2)cc1 (stereo not given) | > 180 µM | > 100
2.64 µM | 5.33 µM (≈ 1.56 µg/mL) | O=[N+]([O-])c1ccc(C2=NOC(c3ccccc3O)O2)s1 (stereo not given) | < 180 µM | –
1.6 µM | 20.4 µM (≈ 6.25 µg/mL) | COc1ccc(C2ON=C(c3ccc([N+](=O)[O-])s3)O2)cc1 (stereo not given) | < 180 µM | –
3.77 µM | 10.8 µM (≈ 3.13 µg/mL) | CC1(c2ccccc2)ON=C(c2ccc([N+](=O)[O-])s2)O1 (stereo not given) | < 180 µM | –
6.1 µM | 4.55 µM (≈ 1.48 µg/mL) | CC1(c2ccc(Cl)cc2)ON=C(c2ccc([N+](=O)[O-])s2)O1 (stereo not given) | < 180 µM | –
– | 14.6 µM (≈ 2.5 µg/mL) | Cc1ncc([N+](=O)[O-])n1CCO [METRONIDAZOLE] | – | –

From ChEMBL document CHEMBL1157051, “New dioxazole derivatives: Synthesis and effects on the growth of Entamoeba histolytica and Giardia intestinalis” (Eur J Med Chem, 2010)
